Laboratory results reported in ChEMBL document CHEMBL1152548, “Structural and biological evaluation of some loloatin C analogues” (Bioorg Med Chem, 2009).
Converted amounts (≈) assume the structure as drawn.

Tests used:
Escherichia coli = assay: Antibacterial activity against Escherichia coli ATCC 25922 after 24 to 96 hrs by twofold serial dilution method; format: functional
Outline: (§1)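 Strains kept at -70 °C, grown at 30 °C on blood agar and suspended in physiological saline to OD 0.1 at 595 nm. The suspension was diluted 10× and 2 µL added to 100 µL nutrient broth with yeast extract. Peptides came from an ethanol stock (4 g/L), were diluted in water and twofold diluted in broth (64 to 1 mg/L). Plates were incubated at 30 °C for 24–96 h. MIC was the lowest concentration inhibiting growth.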

[1] = tested on: Staphylococcus epidermidis; assay: Antibacterial activity against Staphylococcus epidermidis ATCC 12228 after 24 to 96 hrs by twofold serial dilution method; format: functional; outline: as §1
Staphylococcus aureus = assay: Antibacterial activity against Staphylococcus aureus ATCC 29213 after 24 to 96 hrs by twofold serial dilution method; format: functional; outline: as §1
Enterococcus faecalis = assay: Antibacterial activity against Enterococcus faecalis ATCC 29212 after 24 to 96 hrs by twofold serial dilution method; format: functional; outline: as §1
Bacillus cereus = assay: Antibacterial activity against Bacillus cereus ATCC 11778 after 24 to 96 hrs by twofold serial dilution method; format: functional; outline: as §1
Pseudomonas aeruginosa = assay: Antibacterial activity against Pseudomonas aeruginosa ATCC 27853 after 24 to 96 hrs by twofold serial dilution method; format: functional; outline: as §1
[2] = tested on: erythrocyte (Homo sapiens); assay: Cytotoxicity against human erythrocytes assessed as induction of hemolysis at 10 uL after 4 hrs
[3] = Solubility in 30% DMSO; format: physicochemical

MIC (Escherichia coli) [µg/mL] | MIC [1] [µg/mL] | MIC (Staphylococcus aureus) [µg/mL] | MIC (Enterococcus faecalis) [µg/mL] | MIC (Bacillus cereus) [µg/mL] | MIC (Pseudomonas aeruginosa) [µg/mL] | solubility [3] | SMILES | Activity [2]
> 64 | > 64 | > 64 | > 64 | > 64 | > 64 |  | CC(C)C[C@@H]1NC(=O)[C@H](CCCN)NC(=O)[C@H](C(C)C)NC(=O)[C@H](Cc2c[nH]c3ccccc23)NC(=O)[C@@H](CC(=O)O)NC(=O)[C@H](CC(N)=O)NC(=O)[C@H](Cc2ccccc2)NC(=O)[C@H](Cc2c[nH]c3ccccc23)NC(=O)[C@@H]2CCCN2C(=O)[C@@H](Cc2ccc(O)cc2)NC1=O | 
> 64 | 32 (≈ 24.9 µM) | > 64 | > 64 | 64 (≈ 49.9 µM) | > 64 | Insoluble | CC(C)C[C@@H]1NC(=O)[C@H](CCCN)NC(=O)[C@H](C(C)C)NC(=O)[C@@H]2O[C@H](CNC(=O)[C@H](CC(N)=O)NC(=O)[C@H](Cc3ccccc3)NC(=O)[C@H](Cc3c[nH]c4ccccc34)NC(=O)[C@@H]3CCCN3C(=O)[C@@H](Cc3ccc(O)cc3)NC1=O)[C@@H](OCc1ccccc1)[C@@H]2O | Toxic
> 64 | 8 (≈ 5.99 µM) | 8 (≈ 5.99 µM) | 8 (≈ 5.99 µM) | 8 (≈ 5.99 µM) | > 64 |  | CC(C)C[C@@H]1NC(=O)[C@H](CCCN)NC(=O)[C@H](C(C)C)NC(=O)[C@H](Cc2c[nH]c3ccccc23)NC(=O)[C@H](CC(=O)O)NC(=O)[C@H](CC(N)=O)NC(=O)[C@@H](Cc2ccccc2)NC(=O)[C@H](Cc2c[nH]c3ccccc23)NC(=O)[C@@H]2CCCN2C(=O)[C@@H](Cc2ccc(O)cc2)NC1=O [LOLOATIN C] | Toxic
> 64 | 32 (≈ 24 µM) | 64 (≈ 47.9 µM) | > 64 | 32 (≈ 24 µM) | > 64 | Insoluble | CC(C)C[C@@H]1NC(=O)[C@H](CCCN)NC(=O)[C@H](C(C)C)NC(=O)[C@H](Cc2c[nH]c3ccccc23)NC(=O)[C@H](CC(=O)O)NC(=O)[C@H](CC(N)=O)NC(=O)[C@H](Cc2ccccc2)NC(=O)[C@H](Cc2c[nH]c3ccccc23)NC(=O)[C@@H]2CCCN2C(=O)[C@@H](Cc2ccc(O)cc2)NC1=O | Toxic
> 64 | > 64 | > 64 | > 64 | > 64 | > 64 | Insoluble | CC(C)C[C@@H]1NC(=O)[C@H](CCCN)NC(=O)[C@H](C(C)C)NC(=O)[C@@H]2O[C@H](CNC(=O)[C@H](CC(N)=O)NC(=O)[C@@H](Cc3ccccc3)NC(=O)[C@H](Cc3c[nH]c4ccccc34)NC(=O)[C@@H]3CCCN3C(=O)[C@@H](Cc3ccc(O)cc3)NC1=O)[C@@H](OCc1ccccc1)[C@@H]2O | Non-toxic
> 64 | > 64 | > 64 | > 64 | > 64 | > 64 | Insoluble | CC(C)C[C@@H]1NC(=O)[C@H](CCCN)NC(=O)[C@H](C(C)C)NC(=O)[C@H](Cc2c[nH]c3ccccc23)NC(=O)[C@H](CC(=O)O)NC(=O)[C@H](CC(N)=O)NC(=O)[C@@H](Cc2ccccc2)NC(=O)[C@H](Cc2c[nH]c3ccccc23)NC(=O)[C@@H]2O[C@H](CNC1=O)[C@@H](OCc1ccccc1)[C@@H]2O | Non-toxic
> 64 | > 64 | > 64 | > 64 | > 64 | > 64 |  | CC(C)C[C@@H]1NC(=O)[C@H](CCCN)NC(=O)[C@H](C(C)C)NC(=O)[C@H](Cc2c[nH]c3ccccc23)NC(=O)[C@H](CC(=O)O)NC(=O)[C@@H]2O[C@H](CNC(=O)[C@H](Cc3c[nH]c4ccccc34)NC(=O)[C@@H]3CCCN3C(=O)[C@@H](Cc3ccc(O)cc3)NC1=O)[C@@H](OCc1ccccc1)[C@@H]2O | Non-toxic
